TAAR1 agonist = human TAAR1 agonism; Q96RJ0; CHO RD-HGA16 TAAR1, Fluo-8 calcium fluorescence; vehicle wells 0%, saturating PEA agonist 100%; activation, % at 3 µM; 0.99% of 360,000 active;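 active = activation above the mean activation of all test compounds in the run plus 3 SD, cut at about 38% in these data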
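Test system: RD-HGA16 (CHO) cells co-expressing Gα16 and hTAAR1 / Benchmarks: DMSO vehicle as 0%, PEA at EC100 as 100% / Repeats: no replicates (n 1) / Measure: % activation from peak over basal fluorescence ratio, DMSO-to-PEA scaled / Timing: 17-24 h plating, Fluo-8 75 min 37 °C, 30 min RT / Technique: kinetic Fluo-8 calcium fluorescence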
GPR7 antagonist = blocks human GPR7 receptor signaling. P48145. GPR7-expressing cells, fluorescence antagonist assay. inhibition, % at 4.4 µM. 1.1% of 290,000 active; in the data active = inhibition above about 16%, passing the limit was not always enough;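 note: cells stimulated with the agonist NPW; 0% = agonist with vehicle and 100% = vehicle without agonist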
TRPML3 agonist = agonists of human TRPML3 channel | Q8TDD5 | HEK293 TRPML3-YFP, Fluo-8 calcium fluorescence; 100% = the carbachol control signal | activation, % at 3 µM | 0.29% of 220,000 active | AID 1448;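 active = activation above its plate's cutoff, the mean activation of the plate's test wells plus 3 SD, cut at about 12% in these data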;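 note: 0% = DMSO only wells and 100% = carbachol wells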
Target sequence (Q8TDD5 whole entry, looked up): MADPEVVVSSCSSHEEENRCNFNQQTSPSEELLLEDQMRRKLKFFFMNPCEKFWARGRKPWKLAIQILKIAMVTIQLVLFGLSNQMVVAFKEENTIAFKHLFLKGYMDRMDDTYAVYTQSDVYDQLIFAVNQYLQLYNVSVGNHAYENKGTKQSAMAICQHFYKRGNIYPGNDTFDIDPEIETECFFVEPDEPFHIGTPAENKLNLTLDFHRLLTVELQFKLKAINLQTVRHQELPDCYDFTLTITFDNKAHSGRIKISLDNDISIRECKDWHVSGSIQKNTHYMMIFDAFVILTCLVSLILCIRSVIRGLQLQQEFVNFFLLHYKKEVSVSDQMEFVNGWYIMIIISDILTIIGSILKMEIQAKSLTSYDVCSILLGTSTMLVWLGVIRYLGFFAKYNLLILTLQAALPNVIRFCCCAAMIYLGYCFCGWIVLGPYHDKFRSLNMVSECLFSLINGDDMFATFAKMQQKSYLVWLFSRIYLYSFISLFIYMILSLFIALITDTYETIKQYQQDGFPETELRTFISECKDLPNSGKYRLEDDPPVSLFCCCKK
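Test system: HEK293 cells stably carrying human TRPML3-YFP; Doses: single dose, 3 µM final nominal compound, 0.3% DMSO final; Schedule: dye loading 1 h 37 °C then 30 min ambient, 125 s read; Technique: Fluo-8 calcium fluorescence; Benchmarks: high control carbachol 87 µM, low control DMSO.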
LANA-H2A inh = blocks KSHV LANA binding to histone H2A/H2B; cell-free LANA-H2A/H2B peptide, fluorescence polarization; inhibition, % (test concentration not listed); 0.6% of 320,000 active; AID 2629; in the data active = inhibition mostly above about 10%, no sharp cut-off; inactive = mostly below about 6.7%
TAAR1 antagonist = antagonists of human TAAR1; inhibition, % at 3 µM; Q96RJ0; AID 624466; CHO RD-HGA16 TAAR1, Fluo-8 calcium fluorescence, antagonist; 1.5% of 360,000 active;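 active = inhibition above a per-plate cutoff, the mean inhibition of test compounds on that plate plus 3 SD, cut at about 49% in these data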;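 note: 0% = DMSO plus EC80 beta-PEA response and 100% = DMSO alone without agonist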
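Test system: CHO RD-HGA16 cells bearing hTAAR1 | Reagent: β-PEA, EC80 | Compound dosing: 3 µM, single point | Schedule: Dye loading 75 min at 37 °C, then 30 min room temperature | Signal: Calcium fluorescence with Fluo-8 | Evaluation: Percent inhibition of PEA-evoked calcium signal, max/basal emission ratio | Control set: DMSO-only wells and EC80 β-PEA-stimulated wells | Repeats: Singlicate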
zfTRPN1 agonist = activates the zebrafish TRPN1 channel; HEK293 zebrafish TRPN1-YFP, Fluo-8 calcium fluorescence; 100% = response to 87 µM carbachol; activation, % at 3 µM; 0.18% of 220,000 active;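 active = activation above its plate's cutoff, the mean activation of test wells on that plate plus 3 SD, cut at about 19% in these data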;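 note: 0% = DMSO alone and 100% = 87 µM carbachol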
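Material: zebrafish TRPN1-YFP in HEK293 cells. Doses: one dose of 3 µM, 0.3% DMSO. Incubation: dye 1 h 37 °C plus 30 min RT. Measured by: intracellular calcium fluorescence with Fluo-8.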
GPR7 antag conf = confirmation of human GPR7 antagonists; inhibition, % at 4.4 µM; GPR7-expressing cells, calcium fluorescence antagonist mode; AID 1952; shares compounds with GPR7 antagonist; 52% of 2,400 active; in the data active = inhibition above about 24%;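 note: stimulated with the GPR7 agonist NPW; 0% = agonist plus vehicle and 100% = vehicle alone without agonist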
MCHR1 antag = antagonizes human MCHR1, a GPR7 antagonist counter-screen. shares compounds with GPR7 antagonist. MCHR1-expressing cells, fluorescence antagonist assay. inhibition, % at 4.4 µM. 62% of 2,400 active. AID 2148; in the data active = inhibition above about 22%;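 note: 0% = vehicle with agonist and 100% = vehicle without agonist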
Starred values were filed as active, the others as inactive; . = not tested or not shown. Compounds with a hit are over-represented: about 3.4% of the library has one in this group of screens.

SMILES	TAAR1 agonist	GPR7 antagonist	TRPML3 agonist	LANA-H2A inh	TAAR1 antagonist	zfTRPN1 agonist	GPR7 antag conf	MCHR1 antag
O=C(OCc1cn([C@@H]2CN(C(=O)C3CCCCC3)[C@@H](c3ccc(Cl)cc3)C[C@H]2O)nn1)c1ccccc1	3	.	.	.	8	.	.	.
CCn1c(COc2cccc(OC)c2)nnc1SCC(=O)NCC1CCCO1 (stereo not given)	5	25*	.	8	-12	.	-12	-6
C=CCN1[C@@H](C)[C@H](c2ccccc2)Oc2cccc(N3CCCC3)c2S1(=O)=O	1	.	.	.	-37	.	.	.
Cc1ccccc1NC(=O)Cn1nnc(C(=O)NCc2ccco2)c1N	1	8	0	3	5	0	.	.
CCCCN(C)C(=O)c1nc2ccccn2c1CN1CCN(c2ncccn2)CC1	1	-12	0	1	7	0	.	.
CC(=O)c1c(C)[nH]c(C(=O)OCC(=O)NNC(=O)c2ccc([N+](=O)[O-])cc2)c1C	5	.	.	3	7	.	.	.
CC(C)(C)c1cc(CN2CCCCC2)cc(C(C)(C)C)c1O	6	23*	1	-1	-11	0	16	29*
COc1ccc(-c2cc(C)no2)cc1S(=O)(=O)N1CCOc2ccccc21	-1	23*	.	-5	-10	.	13	18
CCn1c(-c2ccc(N(C)C)cc2)nc2ccccc21	11	37*	-1	7	3	-2	17	26*
Cc1c(O)ccoc1=O	0	21*	0	-1	2	0	-1	-6
O=C(Nc1ccc(Cl)cc1)c1cccc(S(=O)(=O)Nc2ccccn2)c1	5	-10	.	6	3	.	.	.
COc1cccc(N2CCc3c(C)nc4ccc(Cl)cc4c32)c1	17	36*	.	-5	-63	.	33*	34*
CC(CCN1C(Nc2ccccc2)=NC[C@@H]1Cc1ccccc1)c1ccccc1 (stereo not given in full)	27	38*	.	-4	9	.	51*	25*
NS(=O)(=O)c1cc(C(=O)OCC(=O)c2ccccc2)c(Cl)cc1Cl	7	22*	0	-1	11	2	18	0
C=CCOc1ccc(CN(C)CC(O)COc2cccc3ccccc23)cc1 (stereo not given)	19	33*	.	-3	9	.	47*	39*
C=CCn1c(SCc2ccc(Br)cc2F)nc2cc(C(=O)O)ccc2c1=O	-1	0	.	-2	4	.	.	.
COC(=O)COc1ccccc1C(N)=O	16	-14	0	-1	-7	0	.	.
CC(/C=N/Nc1nc(C)cc(=O)[nH]1)=C\c1ccccc1	2	-2	1	-4	-5	0	.	.
O=C(NCCNC(=O)c1ccc(-c2cccc(Cl)c2)o1)c1cnccn1	28	.	.	.	32	.	.	.
CC(C(=O)NCCCc1ccccc1)c1ccc([N+](=O)[O-])cc1 (stereo not given)	17	22*	1	3	3	1	33*	58*
COc1ccc(N(C)S(=O)(=O)c2cccc(C(=O)Nc3nnc(C)s3)c2)cc1	1	.	.	0	-9	.	.	.
C#CCN1C(=O)[C@]2(OC[C@@H]3Cc4ccccc4[C@@H]3C=C2C)c2ccccc21	1	.	.	.	16	.	.	.
CC1(C(=O)NS(=O)(=O)Cc2ccccc2C(F)(F)F)CCN1C(=O)Cc1ccccc1 (stereo not given)	0	.	.	.	5	.	.	.
Cc1ccc(C)c(NC(=S)NCCN(C2CCCCC2)C2CCCC2)c1	2	46*	2	-3	2	0	44*	36*
O=C(N/N=C/C=C/c1ccccc1)c1ccncc1	3	-9	1	6	-26	1	.	.
SMILES	TAAR1 agonist	GPR7 antagonist	TRPML3 agonist	LANA-H2A inh	TAAR1 antagonist	zfTRPN1 agonist	GPR7 antag conf	MCHR1 antag
Cc1ccc(CCNC(=O)CCS(=O)(=O)c2ccc3c(c2)oc(=O)n3C)cc1	3	8	.	-1	-29	.	.	.
COc1ccc(C(=O)N/N=C\c2ccoc2)cc1	1	-17	.	2	-15	.	.	.
CCOC(=O)N1CCN(C(=O)c2ccc(CSc3ccc(Cl)cc3)cc2)CC1	3	25*	0	.	23	-1	22	49*
COc1cc(-c2cc(C(=O)N(C)Cc3ccccc3)c3ccccc3n2)cc(OC)c1OC	5	-9	.	-3	47	.	.	.
Cc1cc(-c2cc(NC(=O)Cc3c[nH]c4ccccc34)ccc2N(C)c2cccnc2)ccc1F	5	.	.	.	13	.	.	.
Cc1cc(OCCCC(=O)Nc2cccc(-n3cnnn3)c2)ccc1Cl	7	29*	.	9	60*	.	48*	82*
Cc1ccc2nc(N(CCCN(C)C)C(=O)c3ccc(S(=O)(=O)N4CCc5ccccc5C4)cc3)sc2c1	45*	32*	.	-7	7	.	44*	33*
CN(c1ccc(NC(=O)CCc2c[nH]c3ccccc23)cc1)c1ccccn1	14	.	.	.	37	.	.	.
O=C(C/C=N\OCc1ccc([N+](=O)[O-])cc1)Nc1ccc(Cl)cc1	5	25*	0	1	21	0	31*	40*
CCOC(=O)c1c(CSCc2ccccc2)oc2ccc(O)c(CN(C)C)c12	23	40*	1	0	-2	1	40*	68*
COc1ccc(Br)c(C(=O)NC2CCCC2)c1	0	22*	0	2	6	0	-9	2
O=C(NC1CCCCCCC1)C1c2ccccc2C(=O)N1Cc1cccs1 (stereo not given)	0	27*	0	9	-2	-2	32*	13
COc1cc2c(cc1OC)C(C1(O)CCCCC1)NCC2 (stereo not given)	-1	1	0	0	-1	0	.	.
CCOC(=O)c1sc(NC(=O)c2cccc(S(=O)(=O)N3CCN(C)CC3)c2)cc1C	3	-11	1	1	5	2	.	.
Cc1c(C(=O)N(C)Cc2ccccc2)oc2ccc(S(=O)(=O)N3CCCC3)cc12	15	-1	1	-4	-11	2	.	.
